Test results as given in ChEMBL document CHEMBL4118021, “Studies of TAK1-centered polypharmacology with novel covalent TAK1 inhibitors” (Bioorg Med Chem, 2017).
pIC50: −log10 of the molar value. Calls of active or inactive are those of the source. The rule behind the calls is not given here.

Columns and labels:
[1] = biological target: Mitogen-activated protein kinase kinase kinase 5 (Homo sapiens) (UniProt Q99683); test: Inhibition of MAP3K5 in human SKCO1 cells at 1 uM after 4 hrs using biotin labeled DIKGDNVLINTYSGVLK probe by mass-spectrometric analysis relative to control; format: cell-based
[2] = biological target: T1, Dual specificity protein kinase TTK (Homo sapiens) (UniProt P33981); test: Inhibition of TTK in human SKCO1 cells at 1 uM after 4 hrs using biotin labeled NMLEAVHTIHQHGIVHSDLKPANFLIDGMLK probe by mass-spectrometric analysis relative to control; format: cell-based
T1 sequence (whole entry): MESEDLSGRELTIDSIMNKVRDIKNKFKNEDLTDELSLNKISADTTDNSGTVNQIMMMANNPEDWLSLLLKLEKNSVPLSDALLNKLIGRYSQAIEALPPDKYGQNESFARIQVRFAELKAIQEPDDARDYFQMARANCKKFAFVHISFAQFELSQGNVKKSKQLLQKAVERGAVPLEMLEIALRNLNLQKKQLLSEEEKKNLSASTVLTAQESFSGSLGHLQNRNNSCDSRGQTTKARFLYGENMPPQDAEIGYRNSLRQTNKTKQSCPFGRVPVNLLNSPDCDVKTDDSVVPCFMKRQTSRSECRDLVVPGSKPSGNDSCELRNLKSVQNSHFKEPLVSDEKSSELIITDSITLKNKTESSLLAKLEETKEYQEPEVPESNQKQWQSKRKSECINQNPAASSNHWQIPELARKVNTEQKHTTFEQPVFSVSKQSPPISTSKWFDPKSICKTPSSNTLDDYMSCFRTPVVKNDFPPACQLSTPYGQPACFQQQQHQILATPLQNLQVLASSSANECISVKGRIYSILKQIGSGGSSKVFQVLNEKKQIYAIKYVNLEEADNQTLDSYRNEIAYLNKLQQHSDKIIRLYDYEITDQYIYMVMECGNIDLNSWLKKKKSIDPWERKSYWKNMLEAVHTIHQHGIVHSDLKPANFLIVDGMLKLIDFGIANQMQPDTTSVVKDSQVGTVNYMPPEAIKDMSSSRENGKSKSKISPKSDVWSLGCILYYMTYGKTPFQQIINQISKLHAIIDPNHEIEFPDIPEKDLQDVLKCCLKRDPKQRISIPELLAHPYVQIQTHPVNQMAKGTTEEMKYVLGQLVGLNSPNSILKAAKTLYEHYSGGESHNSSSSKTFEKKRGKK
Outline: (§1)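 Live SK-CO-1 cells exposed to compound at 1 μM or DMSO for 4 h (KiNativ). Lysates then labeled with lysine-reactive ATP/ADP-biotin probe, and probe-labeled kinase peptides quantified by mass spectrometry. Percent inhibition of probe-dependent recovery calculated relative to DMSO-treated cells.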

[3] = test system: HEL; test: Antiproliferative activity against human HEL cells at […] to […] nM after 72 hrs by CellTiter-Glo assay; format: functional, cell-based
[4] = biological target: Tyrosine-protein kinase FRK (Homo sapiens) (UniProt P42685); test: Inhibition of FRK in human SKCO1 cells at 1 uM after 4 hrs using biotin labeled HEIKLPVK probe by mass-spectrometric analysis relative to control; format: cell-based
[5] = biological target: T2, Non-receptor tyrosine-protein kinase TNK1 (Homo sapiens) (UniProt Q13470); test: Inhibition of TNK1 in human SKCO1 cells at 1 uM after 4 hrs using biotin labeled SVPVAVKSLR probe by mass-spectrometric analysis relative to control; format: cell-based; outline: as §1
T2 sequence (whole entry): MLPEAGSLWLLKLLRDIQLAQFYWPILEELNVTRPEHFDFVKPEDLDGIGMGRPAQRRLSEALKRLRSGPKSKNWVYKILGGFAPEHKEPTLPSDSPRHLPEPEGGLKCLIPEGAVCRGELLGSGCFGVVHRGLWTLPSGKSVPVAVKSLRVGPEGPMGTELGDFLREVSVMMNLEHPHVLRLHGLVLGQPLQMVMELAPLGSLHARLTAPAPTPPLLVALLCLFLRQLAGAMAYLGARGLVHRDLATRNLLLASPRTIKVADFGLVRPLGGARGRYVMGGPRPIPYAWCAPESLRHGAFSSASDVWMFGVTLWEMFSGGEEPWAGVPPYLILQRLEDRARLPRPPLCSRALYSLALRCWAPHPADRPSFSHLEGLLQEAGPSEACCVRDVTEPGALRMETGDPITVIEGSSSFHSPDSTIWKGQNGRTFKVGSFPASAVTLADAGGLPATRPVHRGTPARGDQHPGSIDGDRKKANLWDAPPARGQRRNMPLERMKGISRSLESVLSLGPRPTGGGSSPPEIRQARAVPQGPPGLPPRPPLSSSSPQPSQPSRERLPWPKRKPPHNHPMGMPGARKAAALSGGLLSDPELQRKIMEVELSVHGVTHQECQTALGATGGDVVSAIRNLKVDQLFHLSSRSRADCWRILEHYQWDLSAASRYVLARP

[6] = biological target: Tyrosine-protein kinase Fes/Fps (Homo sapiens) (UniProt P07332); test: Inhibition of FES in human SKCO1 cells at 1 uM after 4 hrs using biotin labeled LRADNTLVAVKSCR probe by mass-spectrometric analysis relative to control; format: cell-based
[7] = biological target: Phosphatidylinositol 5-phosphate 4-kinase type-2 alpha (Homo sapiens) (UniProt P48426); test: Inhibition of PIP4K2A in human SKCO1 cells at 1 uM after 4 hrs using biotin labeled AKELPTLKDNDFINEGQK probe by mass-spectrometric analysis relative to control; format: cell-based
[8] = biological target: Serine/threonine-protein kinase Sgk3 (Homo sapiens) (UniProt Q96BR1); test: Inhibition of SGK3 in human SKCO1 cells at 1 uM after 4 hrs using biotin labeled FYAVKVLQK probe by mass-spectrometric analysis relative to control; format: cell-based
[9] = biological target: Tyrosine-protein kinase JAK1 (Homo sapiens) (UniProt P23458); test: Inhibition of JAK1 domain1 in human SKCO1 cells at 1 uM after 4 hrs using biotin labeled QLASALSYLEDKDLVHGNVCTKNLLLAR probe by mass-spectrometric analysis relative to control; format: cell-based
[10] = test system: BaF3; test: Antiproliferative activity against mouse BA/F3 cells harboring KRAS G12D mutant after 72 hrs in presence of IL-3 by CellTiter-Glo assay; format: functional, cell-based; details: BaF3, 72 h
[11] = biological target: T3, Dual specificity mitogen-activated protein kinase kinase 3 (Homo sapiens) (UniProt P46734); test: Inhibition of MAP2K3 in human SKCO1 cells at 1 uM after 4 hrs using biotin labeled DVKPSNVLINK probe by mass-spectrometric analysis relative to control; format: cell-based
T3 sequence (whole entry): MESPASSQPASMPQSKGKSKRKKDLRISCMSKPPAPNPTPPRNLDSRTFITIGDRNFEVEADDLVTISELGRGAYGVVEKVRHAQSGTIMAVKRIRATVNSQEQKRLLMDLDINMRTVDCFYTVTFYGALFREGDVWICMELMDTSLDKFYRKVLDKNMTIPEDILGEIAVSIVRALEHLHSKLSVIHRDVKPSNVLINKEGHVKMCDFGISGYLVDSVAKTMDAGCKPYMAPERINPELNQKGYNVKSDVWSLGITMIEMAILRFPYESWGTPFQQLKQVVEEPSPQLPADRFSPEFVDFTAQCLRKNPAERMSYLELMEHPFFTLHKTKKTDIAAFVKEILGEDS

Tyrosine-protein kinase Fes/Fps (Homo sapiens), sequence (P07332 whole entry): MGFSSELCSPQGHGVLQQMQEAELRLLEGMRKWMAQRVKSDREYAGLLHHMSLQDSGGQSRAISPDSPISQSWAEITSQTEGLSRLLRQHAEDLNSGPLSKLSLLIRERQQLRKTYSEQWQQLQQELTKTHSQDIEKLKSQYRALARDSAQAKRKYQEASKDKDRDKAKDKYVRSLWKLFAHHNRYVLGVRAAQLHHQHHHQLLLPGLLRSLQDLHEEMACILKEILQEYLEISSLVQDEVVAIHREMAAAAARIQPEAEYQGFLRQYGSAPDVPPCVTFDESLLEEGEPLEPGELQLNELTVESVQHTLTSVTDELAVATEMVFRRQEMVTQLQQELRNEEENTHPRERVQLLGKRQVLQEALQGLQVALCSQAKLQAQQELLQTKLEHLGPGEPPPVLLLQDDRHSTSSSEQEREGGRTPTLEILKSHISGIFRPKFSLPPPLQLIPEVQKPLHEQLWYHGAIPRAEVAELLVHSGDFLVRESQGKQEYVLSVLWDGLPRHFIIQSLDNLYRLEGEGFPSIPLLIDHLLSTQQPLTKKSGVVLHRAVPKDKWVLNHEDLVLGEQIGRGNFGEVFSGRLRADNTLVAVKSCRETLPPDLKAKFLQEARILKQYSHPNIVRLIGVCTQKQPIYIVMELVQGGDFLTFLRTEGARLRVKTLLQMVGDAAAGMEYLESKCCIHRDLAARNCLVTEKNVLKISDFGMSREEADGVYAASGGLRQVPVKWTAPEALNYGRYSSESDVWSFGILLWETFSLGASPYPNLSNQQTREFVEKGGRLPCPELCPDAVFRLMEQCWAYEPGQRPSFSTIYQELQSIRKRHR
Phosphatidylinositol 5-phosphate 4-kinase type-2 alpha (Homo sapiens), sequence (P48426 whole entry): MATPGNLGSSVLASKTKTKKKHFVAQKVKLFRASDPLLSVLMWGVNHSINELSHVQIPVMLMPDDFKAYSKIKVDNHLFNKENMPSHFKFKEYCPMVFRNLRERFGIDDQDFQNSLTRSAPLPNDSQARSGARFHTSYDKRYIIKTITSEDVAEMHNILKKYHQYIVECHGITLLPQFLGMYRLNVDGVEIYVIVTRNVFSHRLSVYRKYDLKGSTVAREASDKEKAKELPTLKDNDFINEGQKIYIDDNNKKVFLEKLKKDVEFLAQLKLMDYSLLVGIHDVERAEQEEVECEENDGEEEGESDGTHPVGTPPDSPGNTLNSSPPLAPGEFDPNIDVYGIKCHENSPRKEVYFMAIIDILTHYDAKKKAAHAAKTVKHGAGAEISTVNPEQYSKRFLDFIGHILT
Tyrosine-protein kinase JAK1 (Homo sapiens), sequence (P23458 whole entry, the tested form may be a part): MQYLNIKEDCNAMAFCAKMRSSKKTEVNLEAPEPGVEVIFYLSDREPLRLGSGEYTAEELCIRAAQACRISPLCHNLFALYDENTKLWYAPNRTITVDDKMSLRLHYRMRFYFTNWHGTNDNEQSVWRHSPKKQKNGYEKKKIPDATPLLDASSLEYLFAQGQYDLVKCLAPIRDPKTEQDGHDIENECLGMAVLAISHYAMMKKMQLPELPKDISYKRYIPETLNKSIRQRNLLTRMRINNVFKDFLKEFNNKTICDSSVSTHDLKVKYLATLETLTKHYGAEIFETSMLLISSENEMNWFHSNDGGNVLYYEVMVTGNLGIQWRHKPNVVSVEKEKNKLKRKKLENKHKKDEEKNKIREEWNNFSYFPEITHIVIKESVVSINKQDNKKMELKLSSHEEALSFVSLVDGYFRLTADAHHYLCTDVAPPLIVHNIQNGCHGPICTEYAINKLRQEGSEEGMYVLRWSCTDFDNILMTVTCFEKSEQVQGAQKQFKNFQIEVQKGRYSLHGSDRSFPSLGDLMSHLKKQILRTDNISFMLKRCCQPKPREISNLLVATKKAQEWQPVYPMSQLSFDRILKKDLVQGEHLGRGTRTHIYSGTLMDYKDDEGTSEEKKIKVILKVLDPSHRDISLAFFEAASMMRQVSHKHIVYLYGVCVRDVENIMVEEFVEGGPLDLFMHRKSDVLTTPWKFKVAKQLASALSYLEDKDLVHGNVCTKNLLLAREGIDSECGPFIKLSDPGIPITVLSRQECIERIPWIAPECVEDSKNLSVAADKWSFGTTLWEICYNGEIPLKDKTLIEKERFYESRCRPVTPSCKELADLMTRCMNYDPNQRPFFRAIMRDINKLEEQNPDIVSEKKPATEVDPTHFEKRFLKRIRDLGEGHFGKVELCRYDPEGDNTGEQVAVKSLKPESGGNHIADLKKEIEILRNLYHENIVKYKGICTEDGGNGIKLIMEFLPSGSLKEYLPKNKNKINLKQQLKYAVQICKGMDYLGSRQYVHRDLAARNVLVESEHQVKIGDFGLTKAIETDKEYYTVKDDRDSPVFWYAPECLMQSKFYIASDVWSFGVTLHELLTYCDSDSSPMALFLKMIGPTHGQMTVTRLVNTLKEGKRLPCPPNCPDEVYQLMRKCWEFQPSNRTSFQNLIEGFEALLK
Mitogen-activated protein kinase kinase kinase 5 (Homo sapiens), sequence (Q99683 whole entry): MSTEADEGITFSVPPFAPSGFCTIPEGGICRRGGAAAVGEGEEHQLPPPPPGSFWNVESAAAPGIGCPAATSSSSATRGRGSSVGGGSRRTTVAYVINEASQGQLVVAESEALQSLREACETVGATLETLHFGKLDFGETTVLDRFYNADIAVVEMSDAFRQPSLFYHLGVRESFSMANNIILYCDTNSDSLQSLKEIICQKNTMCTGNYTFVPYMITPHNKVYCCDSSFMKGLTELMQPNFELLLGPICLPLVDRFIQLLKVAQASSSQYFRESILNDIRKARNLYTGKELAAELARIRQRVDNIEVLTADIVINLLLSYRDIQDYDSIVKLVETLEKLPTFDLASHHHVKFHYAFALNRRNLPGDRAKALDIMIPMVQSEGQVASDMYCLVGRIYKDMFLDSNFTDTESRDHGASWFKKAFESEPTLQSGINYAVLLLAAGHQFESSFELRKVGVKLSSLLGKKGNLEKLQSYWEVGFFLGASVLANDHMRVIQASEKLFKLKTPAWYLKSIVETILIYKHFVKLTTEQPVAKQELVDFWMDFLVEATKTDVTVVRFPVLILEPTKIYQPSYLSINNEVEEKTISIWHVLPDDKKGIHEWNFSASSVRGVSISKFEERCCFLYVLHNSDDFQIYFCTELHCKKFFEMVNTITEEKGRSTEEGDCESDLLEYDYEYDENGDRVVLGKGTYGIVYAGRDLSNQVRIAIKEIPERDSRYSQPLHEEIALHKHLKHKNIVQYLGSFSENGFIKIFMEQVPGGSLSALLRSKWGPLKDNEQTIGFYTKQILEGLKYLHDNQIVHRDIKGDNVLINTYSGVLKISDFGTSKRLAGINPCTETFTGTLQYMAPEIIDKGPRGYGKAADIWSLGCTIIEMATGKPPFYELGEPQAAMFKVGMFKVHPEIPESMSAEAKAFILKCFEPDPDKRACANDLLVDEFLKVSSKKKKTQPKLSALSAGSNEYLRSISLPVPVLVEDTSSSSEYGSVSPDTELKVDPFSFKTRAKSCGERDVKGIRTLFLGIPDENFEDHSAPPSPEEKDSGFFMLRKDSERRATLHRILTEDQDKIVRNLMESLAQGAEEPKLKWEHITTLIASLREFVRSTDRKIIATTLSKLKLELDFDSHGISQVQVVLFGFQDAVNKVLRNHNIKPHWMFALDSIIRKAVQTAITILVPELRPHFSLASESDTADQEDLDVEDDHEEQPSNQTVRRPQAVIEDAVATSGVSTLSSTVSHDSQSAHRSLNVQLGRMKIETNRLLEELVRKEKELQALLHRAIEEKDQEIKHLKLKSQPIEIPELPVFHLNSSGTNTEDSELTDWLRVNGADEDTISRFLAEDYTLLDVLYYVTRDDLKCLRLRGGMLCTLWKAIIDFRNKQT
Tyrosine-protein kinase FRK (Homo sapiens), sequence (P42685 whole entry): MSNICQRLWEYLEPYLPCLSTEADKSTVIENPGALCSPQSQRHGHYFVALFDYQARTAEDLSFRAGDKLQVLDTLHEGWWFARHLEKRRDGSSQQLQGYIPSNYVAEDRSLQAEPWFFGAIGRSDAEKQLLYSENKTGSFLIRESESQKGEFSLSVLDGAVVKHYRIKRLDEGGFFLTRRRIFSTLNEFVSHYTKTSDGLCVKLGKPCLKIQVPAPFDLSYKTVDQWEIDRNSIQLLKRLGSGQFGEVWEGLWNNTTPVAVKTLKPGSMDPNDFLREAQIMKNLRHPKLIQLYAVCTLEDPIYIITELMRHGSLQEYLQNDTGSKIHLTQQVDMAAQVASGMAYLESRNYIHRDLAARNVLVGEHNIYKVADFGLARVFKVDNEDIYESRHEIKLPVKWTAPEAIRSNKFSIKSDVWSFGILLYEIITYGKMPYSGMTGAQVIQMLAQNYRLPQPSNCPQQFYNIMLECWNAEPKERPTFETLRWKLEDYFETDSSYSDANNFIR
Serine/threonine-protein kinase Sgk3 (Homo sapiens), sequence (Q96BR1 whole entry, the tested form may be a part): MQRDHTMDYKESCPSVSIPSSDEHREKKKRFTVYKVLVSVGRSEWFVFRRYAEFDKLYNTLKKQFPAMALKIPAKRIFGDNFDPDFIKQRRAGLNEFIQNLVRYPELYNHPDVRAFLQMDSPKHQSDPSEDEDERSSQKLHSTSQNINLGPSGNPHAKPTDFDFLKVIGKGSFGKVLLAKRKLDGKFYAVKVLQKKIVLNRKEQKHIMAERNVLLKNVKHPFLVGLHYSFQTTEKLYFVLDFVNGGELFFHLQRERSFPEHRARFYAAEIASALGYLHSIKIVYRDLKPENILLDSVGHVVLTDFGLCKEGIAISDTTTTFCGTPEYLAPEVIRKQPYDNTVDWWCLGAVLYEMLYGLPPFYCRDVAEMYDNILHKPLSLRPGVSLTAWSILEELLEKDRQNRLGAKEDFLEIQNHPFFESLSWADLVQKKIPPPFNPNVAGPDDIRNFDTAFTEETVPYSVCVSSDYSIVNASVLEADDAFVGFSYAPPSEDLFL

SMILES	inhibition [1] [%]	inhibition [2] [%]	Activity [3]	inhibition [4] [%]	inhibition [5] [%]	inhibition [6] [%]	inhibition [7] [%]	inhibition [8] [%]	inhibition [9] [%]	pIC50 [10]	inhibition [11] [%]
C=CC(=O)Nc1ccccc1Nc1nc(Nc2ccc(N3CCN(C)CC3)cc2)ncc1Cl	25.5	40.6	inactive	39.2	98.3	77.3	2	-2.7	64.7	–	–
COc1cc(O)c2c(c1)/C=C/C[C@H](O)[C@H](O)C(=O)/C=C\C[C@H](C)OC2=O	–	32.5	–	-9.6	13.9	67.7	16.1	-1.4	21.6	7.92	33.5
C=CC(=O)Nc1ccccc1Oc1nc(Nc2cnn(CCOC)c2)ncc1Cl	10	25.4	inactive	–	48.3	13.6	–	–	–	6.52	10.9
